Calls of active or inactive are those of the source.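 Rule for the calls: active = AC50 at or below twice the top valid dose for that sample, with falling signal; inconclusive = flat curve with inhibition of 30 to 70%, or poor fit; inactive = activity in the wrong direction, plus the rest.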 Bounds are passed on as bounds.

Broadly, the AC50 is the concentration at which the activity in the assay is half-maximal.

For the first assay, the target named is Scavenger receptor class B member 1 (Mus musculus) (UniProt Q61009). The assay can be described thus: inhibitors of HDL uptake via mouse SR-BI, dose response, ldlA[mSR-BI] CHO cells, fluorescence plate reader, dry powder, set 8 (AID 602285). The note with it: DiI-HDL uptake fluorescence, 3 h. Put shortly: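 Assay system: ldlA[mSR-BI] cells, LDL receptor-deficient CHO line overexpressing murine SR-BI; Buffer or medium: Ham's F12, fatty acid-free BSA, HEPES pH 7.4; Dosing: pin-transferred compound series; Times: 3 h uptake at 37 °C; Measured by: bottom-read DiI fluorescence after PBS washes, excitation 550 nm, emission 595 nm; Controls: DMSO as neutral control, BLT-1 as inhibitor control.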
Sequence of Scavenger receptor class B member 1 (Mus musculus) (Q61009 whole entry, looked up): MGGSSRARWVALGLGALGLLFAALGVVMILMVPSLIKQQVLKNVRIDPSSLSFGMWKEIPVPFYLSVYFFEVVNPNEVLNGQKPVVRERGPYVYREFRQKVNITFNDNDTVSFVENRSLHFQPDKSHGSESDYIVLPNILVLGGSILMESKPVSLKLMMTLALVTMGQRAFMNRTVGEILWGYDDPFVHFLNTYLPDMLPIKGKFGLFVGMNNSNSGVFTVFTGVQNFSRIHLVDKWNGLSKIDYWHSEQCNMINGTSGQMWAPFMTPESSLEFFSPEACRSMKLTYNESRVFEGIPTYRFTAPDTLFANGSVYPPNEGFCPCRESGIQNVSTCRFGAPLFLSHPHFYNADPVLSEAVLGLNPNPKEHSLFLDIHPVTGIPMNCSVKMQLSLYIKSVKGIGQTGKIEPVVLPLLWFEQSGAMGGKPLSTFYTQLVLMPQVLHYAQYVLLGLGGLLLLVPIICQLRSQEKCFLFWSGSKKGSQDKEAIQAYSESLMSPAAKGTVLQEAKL
As to `C[C@@H]1CN([C@H](C)CO)C(=O)c2cc(NC(=O)CCCN(C)C)ccc2O[C@H]1CN(C)S(=O)(=O)c1ccc(Cl)cc1`, the AC50 was > 70 µM (inactive).

As to `C[C@@H]1CN([C@H](C)CO)C(=O)c2cc(NC(=O)Cc3cn(C)c4ccccc34)ccc2O[C@H]1CN(C)S(C)(=O)=O`, the concentration at half-maximal activity (AC50) is 9.87 µM.

For the molecule `C[C@@H]1CN([C@H](C)CO)C(=O)c2cc(NC(=O)Cc3cn(C)c4ccccc34)ccc2O[C@H]1CN(C)C(=O)Nc1cccc2ccccc12`, the AC50 was 8.3 µM.

For `COc1cc(OC)cc(C(=O)Nc2nc(-c3ccc4c(c3)CCN4C(=O)CN3CCOCC3)cs2)c1`, the AC50 was less than 0.015 µM.

Turning to `C[C@@H]1CN([C@H](C)CO)C(=O)c2cc(NC(=O)C3CC3)ccc2O[C@H]1CN(C)S(=O)(=O)c1ccc(Cl)cc1`, the half-maximal activity concentration (AC50) is 2.06 µM.

As to `C[C@@H]1CN([C@H](C)CO)C(=O)c2cc(NC(=O)Cc3cn(C)c4ccccc34)ccc2O[C@H]1CN(C)C`, the AC50 is 17.9 µM.

Consider `C[C@@H]1CN([C@H](C)CO)C(=O)c2cc(NC(=O)Cc3cn(C)c4ccccc34)ccc2O[C@H]1CN(C)C(=O)NC1CCCCC1`, for which the AC50 is 9.18 µM.

For the molecule `C[C@@H]1CN([C@H](C)CO)C(=O)c2cc(NS(=O)(=O)c3ccccc3)ccc2O[C@H]1CN(C)S(=O)(=O)c1ccc(Cl)cc1`, the AC50 was 3.16 µM.

As to `C[C@@H]1CN([C@H](C)CO)C(=O)c2cc(NC(=O)Cc3cn(C)c4ccccc34)ccc2O[C@H]1CN(C)Cc1ccc2c(c1)OCO2`, the half-maximal activity concentration (AC50) was 0.865 µM.

In the case of `C[C@@H]1CN([C@H](C)CO)C(=O)c2cc(NC(=O)CCN3CCOCC3)ccc2O[C@H]1CN(C)S(=O)(=O)c1ccc(Cl)cc1`, the AC50 is 4.95 µM.

As for `C[C@@H]1CN([C@H](C)CO)C(=O)c2cc(NC(=O)Cc3cn(C)c4ccccc34)ccc2O[C@H]1CN(C)Cc1ccc(C(F)(F)F)cc1`, the AC50 was 0.653 µM.

For the molecule `C[C@@H]1CN([C@H](C)CO)C(=O)c2cc(NC(=O)Nc3cccc4ccccc34)ccc2O[C@H]1CN(C)S(=O)(=O)c1ccc(Cl)cc1`, the AC50 is 0.165 µM.

For the molecule `Cc1ccc(S(=O)(=O)N(C)C[C@@H]2Oc3ccc(NC(=O)Cc4cn(C)c5ccccc45)cc3C(=O)N([C@H](C)CO)C[C@H]2C)cc1`, the AC50 is 0.21 µM.

In the case of `C[C@@H]1CN([C@H](C)CO)C(=O)c2cc(NC(=O)Nc3ccc(F)cc3)ccc2O[C@H]1CN(C)S(=O)(=O)c1ccc(Cl)cc1`, the AC50 was 0.0708 µM.

Consider `C[C@@H]1CN([C@H](C)CO)C(=O)c2cc(NC(=O)Cc3cn(C)c4ccccc34)ccc2O[C@H]1CN(C)Cc1ccc(C(=O)Nc2ccccc2N)cc1`, for which the AC50 is 1.72 µM.

In the case of `C[C@@H]1CN([C@@H](C)CO)C(=O)c2cc(NC(=O)Cc3cn(C)c4ccccc34)ccc2O[C@@H]1CN(C)S(=O)(=O)c1ccc(Cl)cc1`, the AC50 was 10 µM.

In the case of `C[C@@H]1CN([C@H](C)CO)C(=O)c2cc(NS(=O)(=O)c3cn(C)cn3)ccc2O[C@H]1CN(C)S(=O)(=O)c1ccc(Cl)cc1`, the half-maximal activity concentration (AC50) is 3.39 µM.

Regarding `C[C@@H]1CN([C@H](C)CO)C(=O)c2cc(NC(=O)Cc3cn(C)c4ccccc34)ccc2O[C@H]1CN(C)C(=O)Nc1ccccc1`, the AC50 is 4.92 µM.

With `C[C@H](CO)N1C[C@H](C)[C@H](CN(C)C)Oc2c(NS(C)(=O)=O)cccc2C1=O`, the AC50 is > 70 µM (inactive).

`C[C@@H]1CN([C@H](C)CO)C(=O)c2cc(NC(=O)Cc3cn(C)c4ccccc34)ccc2O[C@H]1CN(C)C(=O)Nc1ccc(C(F)(F)F)cc1`: the AC50 is 2.18 µM.

With `C[C@@H]1CN([C@H](C)CO)C(=O)c2cc(NC(=O)C3CCCCC3)ccc2O[C@H]1CN(C)S(=O)(=O)c1ccc(Cl)cc1`, the half-maximal activity concentration (AC50) is 0.0304 µM.

On to `C[C@@H]1CN([C@H](C)CO)C(=O)c2cc(NC(=O)Cc3cn(C)c4ccccc34)ccc2O[C@H]1CN(C)Cc1ccccc1`, for which the AC50 is 1.55 µM.

With `COc1ccc(-c2nnn(CC(=O)N(C3CCCCC3)C(C)C(=O)NC3CCCCC3)n2)cc1OC` (stereo not drawn), the AC50 is 0.2 µM.

On to `C[C@H](C(=O)NC1CCCC1)N(C(=O)Cn1nnc(-c2ccc3c(c2)OCO3)n1)C1CCCCC1`, for which the AC50 was 0.0374 µM.

With `C[C@@H]1CN([C@H](C)CO)C(=O)c2cc(NC(=O)Cc3cn(C)c4ccccc34)ccc2O[C@H]1CN(C)S(=O)(=O)c1cccs1`, the AC50 was 2.36 µM.

For `C[C@@H]1CN([C@H](C)CO)C(=O)Cc2cc(NC(=O)Cc3cn(C)c4ccccc34)ccc2O[C@H]1CN(C)S(=O)(=O)c1ccc(F)cc1`, the AC50 is 33.2 µM.

In the case of `C[C@@H]1CN([C@H](C)CO)C(=O)c2cc(NC(=O)Cc3cn(C)c4ccccc34)ccc2O[C@H]1CN(C)S(=O)(=O)c1ccc(F)cc1`, the concentration at half-maximal activity (AC50) is 1.11 µM.

As for `COc1ccc(NC(=O)N(C)C[C@@H]2Oc3ccc(NC(=O)Cc4cn(C)c5ccccc45)cc3C(=O)N([C@H](C)CO)C[C@H]2C)cc1`, the AC50 is 1.75 µM.

For the molecule `C[C@@H]1CN([C@H](C)CO)C(=O)c2cc(NC(=O)Cc3cn(C)c4ccccc34)ccc2O[C@@H]1CN(C)S(=O)(=O)c1ccc(Cl)cc1`, the AC50 was 11.5 µM.

Consider `COc1ccc(CN(C)C[C@@H]2Oc3ccc(NC(=O)CCCN(C)C)cc3C(=O)N([C@H](C)CO)C[C@H]2C)cc1`, for which the AC50 is > 70 µM (inactive).

Take `C[C@@H]1CN([C@H](C)CO)C(=O)c2cc(NS(C)(=O)=O)ccc2O[C@H]1CN(C)S(=O)(=O)c1ccc(Cl)cc1`: the AC50 is 1.64 µM.

For `C[C@@H]1CN([C@H](C)CO)C(=O)c2cc(NC(=O)Cc3cn(C)c4ccccc34)ccc2O[C@H]1CN(C)S(=O)(=O)c1ccc(Cl)cc1`, the AC50 was 0.174 µM.

Regarding `COc1ccc(S(=O)(=O)N(C)C[C@@H]2Oc3ccc(NC(=O)Cc4cn(C)c5ccccc45)cc3C(=O)N([C@H](C)CO)C[C@H]2C)cc1`, the AC50 is 2.01 µM.

For the molecule `COc1ccc(S(=O)(=O)Nc2ccc3c(c2)C(=O)N([C@H](C)CO)C[C@@H](C)[C@H](CN(C)S(=O)(=O)c2ccc(Cl)cc2)O3)cc1`, the AC50 was 2.69 µM.

As to `CC(C)NC(=O)Nc1ccc2c(c1)C(=O)N([C@H](C)CO)C[C@@H](C)[C@H](CN(C)S(=O)(=O)c1ccc(Cl)cc1)O2`, the AC50 is 0.123 µM.

The assay is the same for the next values; noted with them: DiI-HDL uptake fluorescence, 3 h, at 11 µM (top of the series).
As to `C[C@@H]1CN([C@H](C)CN)C(=O)c2cc(NC(=O)Cc3cn(C)c4ccccc34)ccc2O[C@H]1CN(C)S(=O)(=O)c1ccc(Cl)cc1`, the “activity change, negative = inhibition” value was “inactive”.

Still in this assay, the particulars now being: DiI-HDL uptake fluorescence, 3 h, at 35 µM (top of the series).
For the molecule `C[C@@H]1CN([C@@H](C)CO)C(=O)Cc2cc(NS(=O)(=O)c3cn(C)cn3)ccc2O[C@H]1CN(C)Cc1ccc(Cl)c(Cl)c1`, the “activity change, negative = inhibition” value was “inactive”.

`C[C@@H]1CN([C@H](C)CO)C(=O)c2cc(NS(=O)(=O)c3ccc(Cl)cc3)ccc2O[C@H]1CN(C)S(=O)(=O)c1ccc(Cl)cc1`: the “activity change, negative = inhibition” value was “inactive”.

Turning to `C[C@@H]1CN([C@H](C)CO)S(=O)(=O)c2ccc(C3=CCCCC3)cc2O[C@@H]1CN(C)C(=O)Nc1ccc2c(c1)OCO2`, the “activity change, negative = inhibition” value is “inactive”.

Regarding `CCCNC(=O)N(C)C[C@@H]1Oc2cc(-c3cncnc3)ccc2S(=O)(=O)N([C@@H](C)CO)C[C@@H]1C`, the “activity change, negative = inhibition” value was “inactive”.

For the molecule `CC(C)NC(=O)Nc1cccc2c1O[C@@H](CN(C)Cc1ccc(C(F)(F)F)cc1)[C@@H](C)CN([C@@H](C)CO)C2=O`, the “activity change, negative = inhibition” value was “inactive”.

For the molecule `CO[C@@H]1CN(C)C(=O)c2ccc(NC(=O)C3CC3)cc2OC[C@@H](C)N(Cc2ccncc2)C[C@H]1C`, the “activity change, negative = inhibition” value is “inactive”.

Consider `C[C@@H]1CN([C@H](C)CO)C(=O)c2cc(NC(=O)Nc3ccccc3)ccc2O[C@H]1CN(C)S(=O)(=O)c1ccc(Cl)cc1`, for which the “activity change, negative = inhibition” value was “inactive”.

The values above are taken from PubChem BioAssay AID602285 (Broad Institute, 2012).
